Measured values reported in ChEMBL document CHEMBL1122724, “Synthesis and kinetic studies of protease substrates containing the 1-methyl-6-aminoquinolinium ion as a fluorogenic leaving group” (J Med Chem, 1984).

Assays:
[1] = biological target: Chymotrypsinogen B (Homo sapiens) (UniProt P17538); experiment: Kinetic constant was determined from the initial rates of enzymatic hydrolysis by the Lineweaver-Burke method against alpha-chymotrypsin enzyme at a concentration of 2.0 uM; conditions: Sus scrofa
Procedure, shortened: (§1)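 Chymotrypsin assayed in 50 mM Tris-HCl pH 8.0 with 10 mM CaCl2 at 25 °C. Active enzyme was titrated with 2-nitro-4-carboxyphenyl diphenylcarbamate. Product release was followed fluorimetrically, with excitation 410 nm and emission 550 nm for MAQ+, and 355/550 nm for 6-AQ. Constants were taken from initial hydrolysis rates by Lineweaver–Burk plots.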

[2] = biological target: Chymotrypsinogen B (Homo sapiens) (UniProt P17538); experiment: (§2) Ratio of Kcat to Km of the compound; conditions: Sus scrofa
[3] = as §2
[4] = biological target: Pancreatic elastase (Sus scrofa) (UniProt P08419+P00772); experiment: (§3) Kinetic constant was determined from the initial rates of enzymatic hydrolysis by the Lineweaver-Burke method against elastase at a concentration of 1.4 uM; type: protein assay
Procedure, shortened: (§4)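 Porcine pancreatic elastase assayed in 67 mM Tris-HCl pH 8.8 at 37 °C in a thermostatted cuvette. Specific activity was checked with orcein-elastin before each experiment. Leaving-group fluorescence was read at 410/550 nm (MAQ+) or 355/550 nm (6-AQ). Kinetic constants came from initial rates by Lineweaver–Burk analysis.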

[5] = biological target: Serine protease 1 (Homo sapiens) (UniProt P07477); experiment: Kinetic constant was determined from the initial rates of enzymatic hydrolysis by the Lineweaver-Burke method against trypsin enzyme at a concentration of 1.0 uM; conditions: Sus scrofa
Procedure, shortened: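 Trypsin, active-site titrated with p-nitrophenyl p-guanidinobenzoate, was used in 46 mM Tris-HCl pH 8.1 containing 11 mM CaCl2 at 25 °C. Hydrolysis was monitored by fluorescence, with excitation/emission 410/550 nm for MAQ+ and 355/550 nm for 6-AQ. Initial rates were fitted by the Lineweaver–Burk method.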

[6] = biological target: Serine protease 1 (Homo sapiens) (UniProt P07477); experiment: as §2; conditions: Sus scrofa
[7] = system: C[C@H](NC(=O)CCC(=O)O)C(=O)N[C@@H](C)C(=O)N[C@@H](C)C(=O)Nc1ccc2ncccc2c1; experiment: as §3; type: protein assay; procedure, shortened: as §4
[8] = system: C[C@H](NC(=O)OCc1ccccc1)C(=O)N[C@@H](C)C(=O)N[C@@H](C)C(=O)Nc1ccc2c(ccc[n+]2C)c1; experiment: as §3; type: protein assay; procedure, shortened: as §4
[9] = system: C[C@H](NC(=O)OCc1ccccc1)C(=O)N[C@@H](C)C(=O)Nc1ccc2c(ccc[n+]2C)c1; experiment: as §3; type: protein assay; procedure, shortened: as §4
[10] = system: C[n+]1cccc2cc(NC(=O)[C@H](Cc3ccccc3)NC(=O)OCc3ccccc3)ccc21; experiment: Kinetic constant was determined from the initial rates of enzymatic hydrolysis by the Lineweaver-Burke method against chymotrypsin enzyme at a concentration of 2.0 uM; conditions: Sus scrofa; procedure, shortened: as §1

Pancreatic elastase (Sus scrofa) (from UniProt P08419+P00772), sequence (P00772 whole entry, looked up): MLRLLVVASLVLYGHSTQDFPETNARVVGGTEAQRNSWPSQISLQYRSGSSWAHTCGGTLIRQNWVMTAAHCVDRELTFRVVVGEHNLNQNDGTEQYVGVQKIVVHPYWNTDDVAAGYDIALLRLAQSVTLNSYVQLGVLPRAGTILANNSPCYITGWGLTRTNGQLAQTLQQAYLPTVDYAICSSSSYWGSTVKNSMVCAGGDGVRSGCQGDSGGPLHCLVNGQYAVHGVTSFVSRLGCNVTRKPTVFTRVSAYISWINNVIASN
Pancreatic elastase (Sus scrofa) (from UniProt P08419+P00772), sequence (P08419 whole entry, looked up): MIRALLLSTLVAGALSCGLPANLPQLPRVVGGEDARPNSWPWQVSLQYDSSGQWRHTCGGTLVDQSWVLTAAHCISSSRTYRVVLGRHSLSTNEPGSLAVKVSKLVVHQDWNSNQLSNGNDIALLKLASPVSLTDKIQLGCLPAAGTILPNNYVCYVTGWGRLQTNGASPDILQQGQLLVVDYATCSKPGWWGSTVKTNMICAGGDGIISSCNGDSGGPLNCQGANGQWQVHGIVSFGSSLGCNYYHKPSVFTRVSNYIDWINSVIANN
Serine protease 1 (Homo sapiens), sequence (P07477 whole entry): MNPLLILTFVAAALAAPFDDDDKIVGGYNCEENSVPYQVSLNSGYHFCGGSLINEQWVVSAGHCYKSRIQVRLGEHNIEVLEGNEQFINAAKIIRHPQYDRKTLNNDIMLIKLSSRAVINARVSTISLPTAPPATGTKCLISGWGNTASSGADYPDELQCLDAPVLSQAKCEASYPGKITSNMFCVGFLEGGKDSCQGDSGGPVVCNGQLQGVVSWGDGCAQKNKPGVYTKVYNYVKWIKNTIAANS
Chymotrypsinogen B (Homo sapiens), sequence (P17538 34-164 limits assumed, other chains not shown): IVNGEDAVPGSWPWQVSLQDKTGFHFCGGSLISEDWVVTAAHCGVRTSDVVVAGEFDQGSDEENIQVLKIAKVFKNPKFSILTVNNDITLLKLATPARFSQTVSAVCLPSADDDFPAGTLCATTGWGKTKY
Chymotrypsinogen B (Homo sapiens), sequence (P17538 167-263 limits assumed, other chains not shown): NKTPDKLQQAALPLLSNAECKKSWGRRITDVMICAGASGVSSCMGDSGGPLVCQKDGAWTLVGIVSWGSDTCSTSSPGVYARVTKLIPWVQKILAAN

O=C(O)CCCC(=O)N[C@@H](Cc1ccccc1)C(=O)Nc1ccc2ncccc2c1
k cat [1]: 0.14 s⁻¹ | Ratio [2]: 79 M⁻¹ s⁻¹

C[C@H](NC(=O)CCC(=O)O)C(=O)N[C@@H](C)C(=O)N[C@@H](C)C(=O)Nc1ccc2ncccc2c1
Ratio [3]: 3400 M⁻¹ s⁻¹ | k cat [4]: 1.7 s⁻¹

C[n+]1cccc2cc(NC(=O)C(CCCN=C(N)N)NC(=O)c3ccccc3)ccc21 (stereo not drawn)
k cat [5]: 0.14 s⁻¹ | Ratio [6]: 636 M⁻¹ s⁻¹

C[C@H](NC(=O)OCc1ccccc1)C(=O)N[C@@H](C)C(=O)N[C@@H](C)C(=O)Nc1ccc2c(ccc[n+]2C)c1
Ratio [3]: 4740 M⁻¹ s⁻¹ | k cat [4]: 1.09 s⁻¹

N=C(N)NCCCC(NC(=O)c1ccccc1)C(=O)Nc1ccc2ncccc2c1 (stereo not drawn)
k cat [5]: 0.6 s⁻¹ | Ratio [6]: 1500 M⁻¹ s⁻¹

C[C@H](NC(=O)OCc1ccccc1)C(=O)N[C@@H](C)C(=O)Nc1ccc2c(ccc[n+]2C)c1
Ratio [3]: 10 M⁻¹ s⁻¹ | k cat [4]: 0.043 s⁻¹

Pancreatic elastase (Sus scrofa) (from UniProt P08419+P00772)
Km [7]: 500 µM | Km [8]: 230 µM | Km [9]: 4170 µM

Chymotrypsinogen A (Bos taurus) (from UniProt P00766)
Km [10]: 180 µM

C[n+]1cccc2cc(NC(=O)[C@H](Cc3ccccc3)NC(=O)OCc3ccccc3)ccc21
k cat [1]: 0.4 s⁻¹ | Ratio [2]: 2220 M⁻¹ s⁻¹
